Rows were chosen to be rich in hits. Some 2.1% of all compounds tested hit in one or more screens of this group.
Ec RNAP inh: E. coli RNAP inhibitors, biochemical. AID 559, 2006. E. coli RNA polymerase, fluorescence transcription assay. 0.2% of 62,000 active. inhibition, %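 (tested at 10 µM)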; in the data active means inhibition above about 20%
Target sequence (P0A8V2 whole entry, looked up): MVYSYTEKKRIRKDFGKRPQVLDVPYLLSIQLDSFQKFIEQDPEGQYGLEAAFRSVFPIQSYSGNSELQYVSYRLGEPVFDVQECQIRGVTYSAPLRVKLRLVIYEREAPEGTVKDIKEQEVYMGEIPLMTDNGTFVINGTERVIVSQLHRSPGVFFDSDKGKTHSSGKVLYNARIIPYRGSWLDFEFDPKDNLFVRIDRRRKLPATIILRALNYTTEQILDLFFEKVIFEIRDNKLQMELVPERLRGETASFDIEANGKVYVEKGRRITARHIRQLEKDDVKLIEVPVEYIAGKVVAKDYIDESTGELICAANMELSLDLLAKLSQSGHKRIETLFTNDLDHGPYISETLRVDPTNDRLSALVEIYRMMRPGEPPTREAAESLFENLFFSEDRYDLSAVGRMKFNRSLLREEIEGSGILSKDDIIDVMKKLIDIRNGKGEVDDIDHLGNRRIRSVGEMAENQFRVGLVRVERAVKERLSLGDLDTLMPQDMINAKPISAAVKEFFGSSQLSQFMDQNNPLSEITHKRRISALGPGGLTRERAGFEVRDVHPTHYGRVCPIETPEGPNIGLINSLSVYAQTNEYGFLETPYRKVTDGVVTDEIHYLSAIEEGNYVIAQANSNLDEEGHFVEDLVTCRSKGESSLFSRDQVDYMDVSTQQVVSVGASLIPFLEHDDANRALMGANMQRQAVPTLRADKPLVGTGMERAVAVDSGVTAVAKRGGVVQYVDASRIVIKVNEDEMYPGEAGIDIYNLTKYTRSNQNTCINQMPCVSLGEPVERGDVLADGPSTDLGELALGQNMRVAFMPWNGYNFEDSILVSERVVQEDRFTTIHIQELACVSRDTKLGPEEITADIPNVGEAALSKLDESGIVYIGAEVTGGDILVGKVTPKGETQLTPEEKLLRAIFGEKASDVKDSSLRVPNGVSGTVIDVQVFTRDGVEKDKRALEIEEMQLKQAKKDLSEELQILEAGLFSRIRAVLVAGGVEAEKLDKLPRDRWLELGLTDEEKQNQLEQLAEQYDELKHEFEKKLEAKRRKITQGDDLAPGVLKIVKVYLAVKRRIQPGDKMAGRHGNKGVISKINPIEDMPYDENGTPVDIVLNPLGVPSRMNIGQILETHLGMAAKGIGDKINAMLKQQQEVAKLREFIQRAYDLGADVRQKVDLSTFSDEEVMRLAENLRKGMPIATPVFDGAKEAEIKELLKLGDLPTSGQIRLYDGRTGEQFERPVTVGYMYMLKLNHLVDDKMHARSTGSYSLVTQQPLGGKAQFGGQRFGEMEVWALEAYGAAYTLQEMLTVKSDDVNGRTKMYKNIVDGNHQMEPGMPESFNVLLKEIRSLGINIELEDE
RORa activator: activators of orphan receptor RORA, primary screen, cell-based, luminescence; Nuclear receptor ROR-alpha (Homo sapiens), P35398; CHO-K1 Gal4-RORA LBD luciferase reporter; percent increase over mock-subtracted basal signal; activation, % at 10 µM; 1.5% of 65,000 active;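 active means activation above the mean of all tested compounds plus 3 SD, cut at about 49% in these data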
SF-1 act: activators of human SF-1, primary screen, cell-based, CHO-K1, Gal4-SF-1 LBD, luciferase luminescence; Steroidogenic factor 1 (Homo sapiens), Q13285; activation, % at 10 µM; 1.9% of 65,000 active; CHO-K1 Gal4-SF-1 LBD luciferase reporter; % increase over DMSO SF-1-specific signal;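 active means activation above the mean activation of all tested compounds plus 3 SD, cut at about 50% in these data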
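Test system: transient Gal4-SF-1 LBD reporter, CHO-K1; Amount: 4,000 CHO-K1 cells per well; Doses: 10 µM only; Timing: compound exposure 20 h at 37 °C; Signal: luciferase light emission; Read-out basis: percent activation relative to DMSO median and mock-transfected background; Control set: DMSO negative control and −SF1 background wells; Replicates: one test per compound.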
TNAP act mid DEA: human TNAP enzyme activators, primary screen, biochemical, luminescent, intermediate phosphate acceptor level | AID 813, 2007 | purified TNAP, CDP-star luminescence, 100 mM DEA, 30 min; hits give high values; scale: 0 levamisole-inhibited, 1 vehicle-only enzyme | activation factor at 20 µM | Alkaline phosphatase, tissue-nonspecific isozyme (Homo sapiens), P05186 | 64,000 tested, under 10 active;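 active means activation factor of at least 2 at 20 µM, relative to controls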
MT1-MMP txn act: MT1-MMP promoter reporter activation – cell-based, luciferase luminescence, primary screen; HT1080 MT1-MMP promoter luciferase reporter, overnight; hits give high values; activation factor at 10 µM; 0.16% of 86,000 active;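 active means activation factor of at least 2 for MT1-MMP transcription at 10 µM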
A number is an active result; n = inactive; x = no result shown; ! = not confirmed by another sample.

SMILES	Ec RNAP inh	RORa activator	SF-1 act	TNAP act mid DEA	MT1-MMP txn act
CCOC(=O)CC(=O)CSc1nc2ccc(C)cc2cc1C#N	n	n	72	n	n
C=COC(=O)CSc1nc(-c2cccs2)ccc1C#N	n	n	69.2	n	n
CCCCCOC(=O)c1[nH]c2c(c1C)C(=O)C(C(=O)OC)C(C)C2 (stereo unspecified)	n	n	n	n	x
CCOC(=O)N1CCN(C(=O)CSc2nnc(-c3ccc(C)c(C)c3)o2)CC1	n	n	n	n	n
COc1cccc(C2c3c(oc4cc(C)c(C)cc4c3=O)C(=O)N2CCCN(C)C)c1 (stereo unspecified)	n	n	n	n	n
CCCn1c(NC(=O)c2ccccc2)nc2ccccc21	n	n	n	n	n
CCOC(=O)c1cnn(-c2ncnc3c2cnn3Cc2ccccc2)c1N	n	n	n	n	n
COc1ccc(OC)c(NC2c3ccccc3C(=O)N2c2cccnc2)c1 (stereo unspecified)	n	n	n	n	n
O=C(Nc1ccccc1)c1cnc[nH]1	n	n	56.8	n	n
COCCn1c(C)cc(C(=O)COC(=O)C23CC4CC(CC(O)(C4)C2)C3)c1C	n	n	77.2	n	n
O=C(Nc1cccc(NC(=O)c2cccnc2)c1)c1cccnc1	n	n	n	n	n
O=C(NCC1CCCO1)c1ccc2nc(N3CCCCC3)sc2c1 (stereo unspecified)	n	59	54	n	n
COC(=O)c1cc(C)sc1NC(=O)c1cccnc1	n	n	n	n	n
COC(=O)Nc1nnc(-c2ccccc2Cl)s1	n	n	n	n	n
COC(=O)[C@@]1(Cc2ccc(OC)cc2)[C@H]2c3cc(C(=O)N(C)C)n(CCN4CCNC4=O)c3C[C@H]2CN1C(=O)c1ccccc1	x	x	x	x	n
COc1ccc(NC(=O)c2cnc3sccn3c2=O)cc1OC	n	n	n	n	n
COc1ccc(OC)c(C(=O)N2CCC(C(=O)c3ccc(F)cc3)CC2)c1	x	x	x	x	n
CCN(CC)C(=O)C(=O)c1cccn1-c1cccc(-n2cccc2C(=O)C(=O)N(CC)CC)c1C#N	x	x	x	x	n
CCOc1ccc2nc(N3CCC(C(=O)N4CCN(c5ncccn5)CC4)CC3)sc2c1	n	70	n	n	n
O=C(CCCn1nnc(-c2cccnc2)n1)c1ccc(F)cc1	n	n	n	n	n
COCCNC(=O)C1(C)C=CCN1C(C)=O (stereo unspecified)	x	x	x	x	n
Cn1c2ccccc2c2ncn(CCC3=CCCCC3)c(=O)c21	n	n	50.6	n	n
CCN(CC)S(=O)(=O)c1ccc2nc(NC(=O)c3cccs3)sc2c1	x	49	n	x	n
Cc1cccn2cc(-c3ccccc3)nc12	n	76	n	n	n
O=C(Cc1ccccc1)Nc1ccc2oc(-c3ccncc3)nc2c1	n	n	n	n	n
SMILES	Ec RNAP inh	RORa activator	SF-1 act	TNAP act mid DEA	MT1-MMP txn act
CC1(C)Cc2c(sc3nc(-c4cc5ccccc5o4)n(N)c(=O)c23)CO1	n	59	n	n	n
O=C(Nc1ccc2c(c1)OCCO2)NC12CC3CC(CC(C3)C1)C2	n	77	75	n	n
S=C(c1ccc(-c2ccccc2Cl)o1)N1CCOCC1	n	54	n	n	n
CCOC(=O)C1CCN(S(=O)(=O)c2ccc(-c3nc4ccccc4s3)s2)CC1	n	n	67.9	n	n
CCOc1nc(NC(=O)NS(=O)(=O)Oc2cccc(Cl)c2)nc(-c2ccccc2)n1	x	x	x	x	n
CCOC(=O)c1ccc(Oc2cc(C)nc(SC)n2)cc1	n	56.6	n	n	n
Clc1ccc(Br)cc1-c1nc(-c2ccncc2)no1	n	n	n	n	n
Cc1ccc(-c2nnc(-c3ccc(Br)cc3)o2)o1	n	n	75.1	n	n
COC(=O)c1[nH]c2ccc(Br)cc2c1NC(=O)CN1CCCc2ccccc21	x	x	x	x	n
CCCCn1ccnc1C(=O)c1ccc(S(=O)(=O)N(CCOC)CCOC)cc1	n	n	n	n	n
Cc1cc(Cl)cc2c1NC(=O)[C@]21[C@@H]2C(=O)N(Cc3ccccc3)C(=O)[C@@H]2[C@@H]2CCCN21	33	n	n	n	n
O=C(Nc1cnc2ccccc2c1)c1cccnc1	n	58	75	n	n
Cc1csc2nc(CSc3nc4ccccc4o3)cn12	x	n	61	n	n
COC(=O)c1nc2n(n1)C(c1ccc(OC)c(OC)c1OC)C1=C(CCCC1=O)N2 (stereo unspecified)	n	n	n	n	n
C=CCn1c(SCC(=O)c2ccc(NS(=O)(=O)c3ccccc3)cc2)nnc1-c1cccs1	26	n	n	n	n
Cc1ccc(-n2ncc3c(=O)n(-c4ccc(C)c(C)c4)c(C)nc32)cc1	n	n	n	n	n
COC(=O)[C@@]1(Cc2ccccc2)[C@H]2c3cc(C(=O)N(C)C)n(CCN4CCNC4=O)c3C[C@H]2CN1C(=O)c1ccccc1	x	x	x	x	n
O=C1CN(C(=O)OCc2ccccc2)c2ccccc2N1	n	51	n	n	n
O=C(Nc1ccc2nsnc2c1)c1cccs1	x	n	n	n	n
CCOC(=O)c1sc(NC(=O)CCn2nnc3ccccc32)c(C(=O)OCC)c1C	n	n	n	n	n
Cc1cc2nc3c(c(=O)n2[nH]1)CCCC3	n	n	n	n	n
CC(=O)c1ccc(NC(=O)c2noc3c2CCCCC3)cc1	n	50.4	n	n	n
Cn1c(NC(=O)c2cccnc2)nc2ccccc21	n	52	52	n	n
COC(=O)[C@@H]1C[C@@H]2CC[C@@H](O)C[C@@H]2N1Cc1ccc(C)s1	x	x	x	x	n
O=C(Nc1cccc2nsnc12)c1cccs1	n	78!	n	n	n
SMILES	Ec RNAP inh	RORa activator	SF-1 act	TNAP act mid DEA	MT1-MMP txn act
CCOC(=O)Cc1cnc(NC(=O)NC(C(=O)OCC)(c2ccccc2)C(F)(F)F)s1 (stereo unspecified)	n	n	n	n	n
CCOC(=O)c1c(NC(=O)c2cc(C3CC3)on2)sc2c1CCCC2	n	n	n	n	n
Cc1cc(NC(=O)NC(=O)c2cccc(OC(F)(F)C(F)F)c2)n[nH]1	n	52	81	n	n
Fc1cccc2sc(N3CCCCC3)nc12	n	n	73	n	n
CC(C)(O)c1cc(=O)sc2nc3ccccc3n12	n	71.1	53.4	n	n
Fc1cccc(Cl)c1Cn1nnc(-c2ccc3c(c2)OCO3)n1	n	56	70	n	n
CCOc1ccc(NC(=O)Cn2nnc(-c3ccccc3NC(=O)C3CC3)n2)cc1	24	n	n	n	n
CC1N(C)c2cc(NC(=O)c3ccco3)ccc2C1(C)C (stereo unspecified)	n	n	71	n	n
Cc1ccc(-n2ncc3c(NCc4ccccn4)ncnc32)c(C)c1	n	n	n	n	n
CN(C)c1ccc(CNC(=O)[C@@]2(C)C=C[C@@H](Cc3ccccc3)N2C)cc1	x	x	x	x	n
CCCCNC(=O)C(c1ccc(OCC(=O)OC)c(C(=O)OC)c1)N(CCC1=CCCCC1)C(=O)CCCCCN1C(=O)NC(c2ccc(-c3ccccc3)cc2)C(C(=O)OCc2ccccc2)=C1C (stereo unspecified)	x	x	x	x	n
COC(=O)c1sc(NC(=O)c2oc3ccccc3c2C)nc1C	n	61	58	n	2.3
O=C(Nc1cnc2ccccc2c1)c1cccc(-n2cnnn2)c1	x	n	56	n	n

Assay outcomes as filed in PubChem BioAssay.
